Reference: ChEMBL document CHEMBL3797046, “Antioxidant Activity of Individual Steryl Ferulates from Various Cereal Grain Sources” (J Nat Prod, 2016)

Legend:
Format in all cases: physicochemical
[1] = Antioxidant activity assessed as hydroxyl radical scavenging activity at 2.5 uM by ESR spin trapping assay
Method in brief: (§1)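 Hydroxyl radicals came from Fenton reaction (H2O2, EDTA, FeSO4 to start) with DMPO spin trap. Samples in ACN (stocks 0.03–0.3 mM) gave final 1.5, 2.5, 5.0 or 15.0 μM; ACN alone served as control. ESR signal was taken as the ratio of the DMPO adduct second-singlet amplitude to the TEMPO (2 μM, daily reference) first-singlet amplitude.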

[2] = Antioxidant activity assessed as hydroxyl radical scavenging activity at 1.5 uM by ESR spin trapping assay; method in brief: as §1
[3] = Antioxidant activity assessed as superoxide anion radical scavenging activity at 160 uM measured as rate constant recorded every min for 7 mins by nitroblue tetrazolium assay (reference value: 0.188 +/- 0.001 /min)
Method in brief: (§2)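 Superoxide came from hypoxanthine/xanthine oxidase (2 mM HPX, 0.56 U·mL−1 XOD stocks) with 0.34 mM NBT in 50 mM phosphate buffer pH 7.4. A560 was read every minute for 7 min. Pseudo-first-order rate constant k1 and final NBTH2 absorbance (t → ∞) came from curve-fitting absorbance vs time, with antioxidant at 40, 80 or 160 μM.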

[4] = Antioxidant activity assessed as DPPH radical scavenging activity at 1.67 uM measured as absorbance (t -> infinity) after 10 secs by UV-visible spectrophotometry; conditions: 10 s
Method in brief: (§3)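 DPPH radical decay, antioxidant at 1.67, 16.7 or 60.0 μM. After 10 s of mixing with DPPH, A517 was read at once and then every 15 s for 5 min. The second-order rate constant k and the plateau absorbance (t → ∞) came from curve-fitting absorbance vs time under global second-order kinetics.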

[5] = Antioxidant activity assessed as superoxide anion radical scavenging activity at 80 uM measured as rate constant recorded every min for 7 mins by nitroblue tetrazolium assay (reference value: 0.188 +/- 0.001 /min); method in brief: as §2
[6] = Antioxidant activity assessed as hydroxyl radical scavenging activity at 15 uM by ESR spin trapping assay; method in brief: as §1
[7] = Antioxidant activity assessed as hydroxyl radical scavenging activity at 5 uM by ESR spin trapping assay; method in brief: as §1
[8] = Antioxidant activity assessed as superoxide anion radical scavenging activity at 40 uM measured as absorbance (t > infinity) recorded every min for 7 mins by nitroblue tetrazolium assay (reference value: 1.9 +/- 0.01); method in brief: as §2
[9] = Antioxidant activity assessed as superoxide anion radical scavenging activity at 160 uM measured as absorbance (t > infinity) recorded every min for 7 mins by nitroblue tetrazolium assay (reference value: 1.9 +/- 0.01); method in brief: as §2
[10] = Antioxidant activity assessed as superoxide anion radical scavenging activity at 80 uM measured as absorbance (t > infinity) recorded every min for 7 mins by nitroblue tetrazolium assay (reference value: 1.9 +/- 0.01); method in brief: as §2
[11] = Antioxidant activity assessed as DPPH radical scavenging activity at 60 uM measured as absorbance (t -> infinity) after 10 secs by UV-visible spectrophotometry; conditions: 10 s; method in brief: as §3
[12] = Antioxidant activity assessed as DPPH radical scavenging activity at 16.7 uM measured as absorbance (t -> infinity) after 10 secs by UV-visible spectrophotometry; conditions: 10 s; method in brief: as §3
[13] = Antioxidant activity assessed as superoxide anion radical scavenging activity at 40 uM measured as rate constant recorded every min for 7 mins by nitroblue tetrazolium assay (reference value: 0.188 +/- 0.001 /min); method in brief: as §2
[14] = Antioxidant activity assessed as DPPH radical scavenging activity measured as rate constant after 10 secs by UV-visible spectrophotometry; conditions: 10 s; method in brief: as §3
[15] = Antioxidant activity assessed as superoxide anion radical scavenging activity measured as rate constant recorded every min for 7 mins by nitroblue tetrazolium assay; method in brief: as §2

Row | Activity [1] | Activity [2] | K [3] | Activity [4] | K [5] | Activity [6] | Activity [7] | Activity [8] | Activity [9] | Activity [10] | Activity [11] | Activity [12] | K [13] | K [14] | Activity [15] | Compound
1 | 31% | 19% | 0.14 min⁻¹ | 1.008 | 0.15 min⁻¹ | 43% | 36% | 1.9 | 1.6 | 1.72 | 0.57 | 0.896 | 0.15 min⁻¹ | 0.014 µM⁻¹ s⁻¹ |  | COC(=O)/C=C/c1ccc(O)c(OC)c1
2 | 26% | 23% | 0.11 min⁻¹ | 1.144 | 0.11 min⁻¹ | 44% | 30% | 1.68 | 1.78 | 1.76 | 0.72 | 1.01 | 0.18 min⁻¹ | 0.012 µM⁻¹ s⁻¹ | Dose-dependent effect | CC[C@H](/C=C/[C@@H](C)[C@H]1CC[C@H]2[C@@H]3CC=C4C[C@@H](OC(=O)/C=C/c5ccc(O)c(OC)c5)CC[C@]4(C)[C@H]3CC[C@]12C)C(C)C
3 | 27% | 23% | 0.13 min⁻¹ | 1.198 | 0.19 min⁻¹ | 43% | 34% | 1.89 | 1.57 | 1.47 | 0.79 | 1.091 | 0.13 min⁻¹ | 0.018 µM⁻¹ s⁻¹ |  | COc1cc(/C=C/C(=O)O[C@H]2CC[C@@]3(C)[C@@H](CC[C@@H]4[C@@H]3CC[C@]3(C)[C@@H]([C@H](C)CC[C@@H](C)C(C)C)CC[C@@H]43)C2)ccc1O
4 | 24% | 20% | 0.13 min⁻¹ | 1.298 | 0.19 min⁻¹ | 43% | 31% | 1.64 | 1.16 | 1.38 | 0.64 | 0.944 | 0.19 min⁻¹ | 0.013 µM⁻¹ s⁻¹ | Dose-dependent effect | CC[C@H](CC[C@@H](C)[C@H]1CC[C@H]2[C@@H]3CC=C4C[C@@H](OC(=O)/C=C/c5ccc(O)c(OC)c5)CC[C@]4(C)[C@H]3CC[C@]12C)C(C)C
5 | 25% | 22% | 0.14 min⁻¹ | 1.156 | 0.21 min⁻¹ | 40% | 28% | 1.85 | 1.47 | 1.35 | 0.64 | 0.991 | 0.14 min⁻¹ | 0.015 µM⁻¹ s⁻¹ |  | CC[C@H](CC[C@@H](C)[C@H]1CC[C@H]2[C@@H]3CC[C@H]4C[C@@H](OC(=O)/C=C/c5ccc(O)c(OC)c5)CC[C@]4(C)[C@H]3CC[C@]12C)C(C)C
6 | 25% | 21% | 0.13 min⁻¹ | 1.273 | 0.18 min⁻¹ | 39% | 29% | 1.65 | 1.19 | 1.4 | 0.7 | 1.045 | 0.17 min⁻¹ | 0.013 µM⁻¹ s⁻¹ | Dose-dependent effect | COc1cc(/C=C/C(=O)O[C@H]2CC[C@@]3(C)C(=CC[C@H]4[C@@H]5CC[C@H]([C@H](C)CC[C@@H](C)C(C)C)[C@@]5(C)CC[C@@H]43)C2)ccc1O
7 | 24% | 24% | 0.11 min⁻¹ | 1.245 | 0.11 min⁻¹ | 40% | 30% | 1.76 | 1.82 | 1.71 | 0.74 | 0.979 | 0.17 min⁻¹ | 0.012 µM⁻¹ s⁻¹ | Dose-dependent effect | COc1cc(/C=C/C(=O)O[C@H]2CC[C@@]3(C)C(=CC[C@H]4[C@@H]5CC[C@H]([C@H](C)CCCC(C)C)[C@@]5(C)CC[C@@H]43)C2)ccc1O
8 | 29% | 19% | 0.13 min⁻¹ | 0.992 | 0.16 min⁻¹ | 42% | 36% | 1.9 | 1.6 | 1.7 | 0.58 | 0.851 | 0.14 min⁻¹ | 0.013 µM⁻¹ s⁻¹ |  | CCOC(=O)/C=C/c1ccc(O)c(OC)c1 [ETHYL FERULATE]
9 | 26% | 23% | 0.19 min⁻¹ | 1.232 | 0.14 min⁻¹ | 40% | 33% | 1.27 | 1.03 | 1.4 | 0.53 | 0.913 | 0.2 min⁻¹ | 0.012 µM⁻¹ s⁻¹ |  | COc1cc(/C=C/C(=O)O)ccc1O [FERULATE]
10 |  |  |  |  |  |  |  |  |  |  |  |  |  | 0.12 µM⁻¹ s⁻¹ |  | Oc1cccc(O)c1O [PYROGALLOL]
